# Screening data from PubChem BioAssay.
# The list is not random: actives were taken first. Their share in the collection is about 3.7%.
# OX1R antag-1 – blocks the human orexin 1 receptor; CHO/OX1R cells, Fluo-8 calcium fluorescence, orexin A; inhibition, % at 5 µM; 330,000 compounds, 0.43% hits;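 active = inhibition above its plate's threshold, mean inhibition of all tested compounds on the plate plus 3 SD, cut at about 37% in these data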;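 also: 0% = orexin A challenge wells and 100% = SB-334867-A antagonist wells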
# CHO parental Ca – counter-screen for OX1R antagonists: effect in parental CHO cells; parental CHO-K1, ATP-induced calcium, Fluo-8 fluorescence; inhibition, % at 5.6 µM; 330,000 compounds, 0.63% hits; AID 463079;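 active = inhibition above that plate's mean sample inhibition plus 3 SD, cut at about 26% in these data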;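 also: 0% = ATP-challenged DMSO wells and 100% = DMSO wells without ATP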
#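 Material: Parental CHO cells | Reagent: ATP | Compound dosing: Single nominal dose of 5.6 µM per compound | Detection: Intracellular calcium via Fluo-8 no-wash fluorescent dye | Read-out: % inhibition of ATP-induced calcium mobilization | Benchmarks: Low control ATP plus DMSO, high control DMSO only | Replicates: Singlicate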
# EP2 mod – modulates human prostaglandin E2 receptor EP2 signaling | EP2-expressing cells, cAMP HTRF FRET, PGE2 co-stimulation | P43116 | 260,000 compounds, 0.83% hits | induction, % at 25 µM;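 active = compounds whose cAMP rise, as percent of the full-agonist control response, exceeds 60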;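 also: rat C6 glioma line stably carrying human EP2 under a CMV promoter; the protocol text gives 20 µM as final concentration; 100% = response of wells given 1 µM PGE2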
# Target sequence (P43116 whole entry, looked up): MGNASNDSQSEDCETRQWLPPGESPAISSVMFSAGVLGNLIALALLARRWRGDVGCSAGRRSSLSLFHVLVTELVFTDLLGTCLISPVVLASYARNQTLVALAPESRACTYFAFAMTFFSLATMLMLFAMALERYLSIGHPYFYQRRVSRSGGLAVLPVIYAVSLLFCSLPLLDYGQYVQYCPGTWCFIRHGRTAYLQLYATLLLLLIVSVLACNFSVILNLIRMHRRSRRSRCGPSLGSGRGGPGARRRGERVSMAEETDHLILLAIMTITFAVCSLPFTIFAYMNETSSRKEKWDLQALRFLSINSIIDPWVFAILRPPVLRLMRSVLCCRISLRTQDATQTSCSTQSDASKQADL
# OX1R antag-2 – antagonists of human orexin 1 receptor (OX1R). O43613. OX1R-expressing cells, FRET antagonist read-out. inhibition, % at 6.6 µM. 330,000 compounds, 1.8% hits. AID 485270; in the data active = inhibition mostly above about 38%, no sharp cut-off; inactive = mostly below about 40%;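 also: 0% = agonist challenge alone and 100% = reference antagonist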
# GPR7 antag – human neuropeptides B/W receptor 1 antagonism | GPR7-expressing cells, fluorescence antagonist assay | inhibition, % at 4.4 µM | 290,000 compounds, 1.1% hits; in the data active = inhibition above about 16%, passing the limit was not always enough;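 also: cells stimulated with the agonist NPW; 0% = agonist with vehicle and 100% = vehicle without agonist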
# PGE2 EP2 inh – EP2 receptor (human) inhibition; 260,000 compounds, 0.52% hits; inhibition, % at 25 µM; C6 glioma cells expressing human EP2, cAMP TR-FRET; cells stimulated with saturating PGE2; P43116;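 active = percent inhibition above 40 after rounding to a whole number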;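 also: rat C6 glioma host cells with rolipram phosphodiesterase inhibitor present; the protocol text gives 20 µM as final concentration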
# OX1R HTRF confirm – OX1R (human) antagonism, HTRF confirmed | 1,800 compounds, 49% hits | AID 492964 | OX1R-expressing cells, HTRF antagonist assay | inhibition, % at 6.6 µM | shares compounds with OX1R antag-2; in the data active = inhibition above about 55%;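 also: CHO cells expressing OX1R stimulated with orexin A at about EC80; 0% = agonist challenge alone and 100% = reference antagonist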
# CHO-K1 HTRF – signal in parental CHO-K1 cells, OX1R antagonist counter-screen. shares compounds with OX1R antag-2. HTRF counterscreen. inhibition, % at 6.6 µM. 1,800 compounds, 48% hits; in the data active = inhibition above about 17%;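 also: 0% = agonist challenge with vehicle and 100% = vehicle alone without agonist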
# An asterisk follows results filed as active; x = no result shown.
SMILES,OX1R antag-1,CHO parental Ca,EP2 mod,OX1R antag-2,GPR7 antag,PGE2 EP2 inh,OX1R HTRF confirm,CHO-K1 HTRF
CN(C)CCOC(=O)c1ccc2c(c1)S(=O)(=O)c1ccccc1C2=O,0.2,-5.5,-12.1,107.6*,-9.0,5.2,53.1,57.6*
Cc1ccc(NS(=O)(=O)c2cc(C(=O)N3CCN(C)CC3)ccc2C)cc1,-10.1,3.3,7.9,15.3,-11.0,1.1,x,x
Cc1ccc([C@@H]2CC=C(C(=O)O)[C@H](c3ccccc3F)N2S(=O)(=O)c2ccccc2C)cc1,29.6,-10.2,x,78.4*,x,x,81.3*,0.6
C(#Cc1ccccc1)CN1CCOCC1,0.8,-6.5,22.9,-0.2,-4.5,4.2,x,x
CCn1c2ccccc2c2cc(NC(=O)COc3ccccc3OC)ccc21,27.0,-16.4,-47.5,101.3*,4.8,18.1,78.7*,21.5*
Cc1c(C(=O)Nc2ccc3c(c2)OCCO3)oc2ccc(Br)cc12,31.1,-16.6,x,82.1*,x,x,75.7*,12.7
CC(=O)Nc1ccc2c(c1)c1ccccc1n2C(C)=O,-0.5,-12.3,-40.3,77.5*,4.9,4.5,71.3*,14.2
Cc1ccc(CCNC(=O)c2ccc(CS(=O)(=O)Cc3ccccc3F)o2)cc1,-18.2,-12.3,-5.0,9.4,-10.4,5.2,x,x
Cc1ccc(N2C(=O)c3ccc(C(=O)NCCN4CCOCC4)cc3C2=O)cc1,-11.9,-6.2,-2.4,82.0*,-2.1,x,50.7,44.4*
CCOC(=O)c1sc(NC(=O)c2ccc(C)s2)cc1C,1.6,2.9,-11.9,79.2*,-1.2,9.1,46.1,12.8
COCCN(C(=O)CSc1nc2ccc(OC)cc2[nH]1)c1c(N)n(Cc2ccccc2)c(=O)[nH]c1=O,-14.9,-7.0,x,90.4*,x,x,16.9,-4.3
COc1ccc(-n2nc3cc(C)c(N)c(Br)c3n2)cc1,28.4,-16.9,15.0,91.8*,25.8,15.1,41.4,5.7
Cc1ccc(NC(=O)CCc2ccc(S(=O)(=O)NC3CCCCC3)cc2)cc1,3.6,-10.5,13.8,21.8,5.0,15.8,x,x
NS(=O)(=O)c1ccc(N=Cc2c(O)c3ccccc3oc2=O)cc1,-15.3,-4.6,17.9,77.3*,-7.1,0.7,21.0,-11.3
CC(C)(C)NC(=O)c1cccc2c1C(=O)c1ccccc1-2,-20.9,-15.3,3.8,14.4,-13.8,4.0,x,x
C[C@]12CCC(OC(=O)c3ccccc3)CC1CCc1ccccc12 (stereo partly specified),x,x,-7.7,x,x,9.1,x,x
O=C(NN1C(=O)/C(=C/c2ccc(O)c([N+](=O)[O-])c2)SC1=S)c1ccccc1Cl,-29.3,-15.4,11.4,112.3*,-5.0,9.6,55.4*,17.3*
CS(=O)(=O)N(CC(=O)NCc1ccc2c(c1)OCO2)c1ccccc1,-32.8,-4.1,28.0,17.5,-3.1,5.0,x,x
c1ccc(CN2CCN(C3CCCSc4ccccc43)CC2)cc1 (stereo unspecified),8.2,-22.8,x,86.6*,x,x,78.9*,3.1
O=C(CCNC(=O)c1ccc([N+](=O)[O-])cc1)N/N=C/c1ccc(F)cc1,-26.9,6.8,-29.1,77.6*,-12.9,9.0,23.9,26.8*
CCc1ccc(C2CC(c3ccccc3)Nc3nc(N)nn32)cc1 (stereo unspecified),-3.8,-10.8,-7.9,11.4,-1.3,6.9,x,x
COc1ccc(N2CCN(S(=O)(=O)c3ccc(Br)s3)CC2)cc1,-6.5,-9.5,-21.7,6.8,-4.1,4.1,x,x
O=C1COc2ccc(C(=O)COC(=O)COc3ccccc3[N+](=O)[O-])cc2N1,-10.9,0.5,16.4,14.2,3.6,5.5,x,x
CC(C)C(c1nnnn1C(C)(C)C)N1CCC(C(N)=O)CC1 (stereo unspecified),x,x,-4.0,x,x,7.9,x,x
COc1cc(/C=N/Nc2nncn2N)ccc1OCc1c(C)no[n+]1[O-],-22.0,-7.0,-26.8,89.1*,11.3,14.4,19.5,17.6*
COc1cccc(NC(=O)Nc2ccc3c(c2)N(C)C(=O)CS3)c1,3.1,13.2,-36.4,81.6*,6.8,42.3*,27.7,10.7
CC1=C(C#N)c2nc(N)c(C#N)c(C)c2/C1=C\c1ccc(-c2ccccc2C(=O)O)o1,x,x,-55.6,x,-8.2,14.5,x,x
